Bioassay records deposited in PubChem by several laboratories.
This is a sample that favours compounds with a hit; in the whole collection about 2.2% have one here.
CSN inh = inhibitors of human CSN-mediated cullin deneddylation; Purified CSN, SCF-Nedd8-OG deneddylation, fluorescence polarization; inhibition, % at 12.5 µM; 0.38% of 360,000 active; AID 651999;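 active = pattern-corrected inhibition above about 35%, with an unprinted fluorescence ratio check between 0.5 and 1.5, limit read from the data, passing the limit was not always enough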;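 note: 0% = enzyme with substrate and 100% = substrate without enzyme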
Target sequence (Q92905 whole entry, looked up, one chain of several): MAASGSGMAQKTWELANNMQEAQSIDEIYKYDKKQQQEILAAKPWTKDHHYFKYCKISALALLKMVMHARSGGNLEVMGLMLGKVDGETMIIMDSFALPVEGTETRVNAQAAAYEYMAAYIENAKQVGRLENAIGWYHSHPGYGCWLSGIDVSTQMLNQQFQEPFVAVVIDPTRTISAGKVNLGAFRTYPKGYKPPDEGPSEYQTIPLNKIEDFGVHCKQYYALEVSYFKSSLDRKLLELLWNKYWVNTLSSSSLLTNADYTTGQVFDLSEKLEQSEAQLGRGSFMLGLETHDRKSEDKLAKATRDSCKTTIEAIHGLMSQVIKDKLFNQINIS
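Assay system: HEK293T-derived human Csn5 enzyme; quantity: 0.24 nM enzyme; medium: Tris/NaCl/DTT buffer, pH 7.5; also added: substrate SCFSkp2-Nedd8OG, 10 nM; doses: 12.5 µM compound; schedule: 90 min reaction at room temperature; signal: FP; read-out: % inhibition of substrate cleavage by Csn5; benchmarks: substrate-only high control, full reaction low control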
Exocytosis inh = lytic granule exocytosis inhibition; TALL-104 LAMP-1 surface exposure, flow cytometry; cells stimulated with thapsigargin and PMA; inhibition, % at 10 µM; 0.66% of 360,000 active; AID 651702;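 active = inhibition above about 55%, limit read from the data; inconclusive = no clear call, values can overlap the other calls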
Myeloid diff MLP = compounds promoting myeloid differentiation; AID 624256; calls only at 10 µM; ER-HoxA9 myeloid progenitors, lysozyme-GFP differentiation, flow cytometry; 1% of 360,000 active;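 active = normalized GFP-positive differentiation at or above the plate's own cutoff, the solvent-only control mean plus 3 SD; inconclusive = no clear call, values can overlap the other calls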;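 note: cells exposed to compound for four days before flow analysis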
HNF4A DNA FP = change in binding of human HNF4 alpha to DNA; P41235; HNF4a-FITC DNA binding, fluorescence polarization, 1 h; activity change, % at 10 µM; 0.3% of 360,000 active; in the data active = activity change above about 30%, passing the limit was not always enough
* hit, by the source's call; i = inactive; u = inconclusive; x = no result shown; + = active, no number.

SMILES	CSN inh	Exocytosis inh	Myeloid diff MLP	HNF4A DNA FP
O=[N+]([O-])c1ccc(NCCOc2ccccc2Cl)nc1	3.1	25.4	+	-3.8
CN(Cc1cccc(Cl)c1Cl)C(=O)c1cccc(S(=O)(=O)N2CCN(Cc3ccccc3)CC2)c1	1.7	5.4	u	-3.8
Cc1cn([C@H]2C[C@H](O)[C@@H](CNC(=O)c3ccccn3)O2)c(=O)[nH]c1=O	0.5	-3.4	i	-0.8
NS(=O)(=O)c1ccc(NC(=O)COc2ccc(Cl)cc2)cc1	0.1	-2.6	i	4.9
CSc1ccc(C2=C/C(=C3/SC(=S)NC3=O)c3ccccc3O2)cc1	-2.9	-2.8	+	-1.6
O=S(=O)(Nc1nc2ccccc2nc1NCc1ccco1)c1ccccc1	2.7	-1.1	+	-1.7
CC(=O)OCCCNc1cc(Sc2nc3ccccc3s2)c2nonc2c1[N+](=O)[O-]	10.1	68.8*	x	1.3
COc1ccc(-c2c(-c3ccccc3OC)sc3ccccc23)cc1C=O	1.7	14.6	i	3.0
O=C(Cc1ccc(Cl)cc1Cl)NC1CCCCCC1	2.6	39.9	+	-2.6
CC1(c2ccc3c(c2)OCCO3)NC(=O)N(CC(=O)Nc2ccccc2F)C1=O (centres undefined)	1.8	-5.4	i	-0.2
COc1ccc(N2C(=O)/C(=C/c3ccc([N+](=O)[O-])cc3)C=C2c2ccccc2)cc1	1.5	-2.6	+	9.7
O=C(C#Cc1cccc([N+](=O)[O-])c1)c1ccccc1	-1.8	70.0*	i	0.4
CCOC(=O)C1C(=O)C=C(c2ccc(C)cc2)CC1c1ccccc1 (centres undefined)	-4.1	-3.6	i	-3.0
Cc1ccccc1Cc1c(C)nc2ncnn2c1C	-0.7	-0.3	i	-2.9
CN1/C(=C/C(=O)CSc2ccccc2C(=O)O)C(C)(C)c2ccccc21	2.4	6.3	+	5.0
O=[N+]([O-])c1cc([N+](=O)[O-])c2cc3ccccc3nc2c1	6.4	13.1	u	0.3
C=CCOC(=O)C1=C(C)NC(=S)NC1/C=C/c1ccccc1 (centres undefined)	2.7	66.2*	i	0.1
COc1ccc(OC(C)C(=O)NC2CC(C)(C)NC(C)(C)C2)cc1 (centres undefined)	3.0	-1.6	i	-1.1
COc1cc(NC(=O)COC(=O)Cn2cnc3c2c(=O)n(C)c(=O)n3C)cc(OC)c1	-3.2	2.5	i	3.3
Cc1cccc(NCCC(=O)c2ccc([N+](=O)[O-])cc2)c1C	-8.2	106.6*	i	-2.0
CCN(CC)C(=O)C1CCN(S(=O)(=O)c2c(C)noc2/C=C/c2cccc(C)c2)CC1	3.9	-0.1	+	1.7
CC(O)(c1cccc(F)c1)c1nc(/C=C/c2ccccc2)cs1 (centres undefined)	-4.4	-0.5	i	3.3
C=CCc1cc(Cl)ccc1OCCCn1ccnc1	-2.6	2.1	i	-3.4
CCOc1ccccc1/C=C/c1onc(C)c1S(=O)(=O)N1CCC(C(=O)NC)CC1	-3.5	-4.5	i	-0.7
COc1cccc2nc3c(C(=O)NCCN(C)C)cccc3cc12	-5.8	16.3	x	-31.3
SMILES	CSN inh	Exocytosis inh	Myeloid diff MLP	HNF4A DNA FP
NS(=O)(=O)c1ccc(NC(=S)Nc2ccc(S(=O)(=O)Nc3nccs3)cc2)cc1	-0.4	-0.4	i	-5.5
CCN(CC)S(=O)(=O)c1ccc(C(=O)NCC(=O)NCCCc2ccccc2)cc1	4.8	27.9	i	-1.0
C#CCOCCOCCOCCNc1nc(N2CCN(C(=O)CCCCCCCCCCNC(=O)[C@@H](CCC(=O)O)n3cc(CCCCCN)nn3)CC2)nc(N2CCN(C(=O)CCCCCCCCCCNC(=O)[C@H](CO)n3cc(CCCCCN)nn3)CC2)n1	2.1	3.4	i	7.8
Cc1ccc(Nc2nnc(SCC(=O)NC3CC3)s2)cc1	-1.9	-0.7	i	0.6
CCOc1ccc(C2NCCc3cc(OC)c(OC)cc32)cc1OC (centres undefined)	-2.9	-4.6	i	-1.3
Cc1ccc(NC(=O)CSCC(=O)NC2(C)CCS(=O)(=O)C2)cc1 (centres undefined)	2.2	-1.3	i	-1.2
O=C(NCc1ccco1)c1cccc2c1C(=O)c1ccc(N3CCCC3)cc1S2(=O)=O	15.7	2.5	i	52.0*
Cc1cc(C)c2[nH]c(C)c(CN3CCCCCC3)c(=O)c2c1	3.1	1.2	+	5.4
O=C(COC(=O)c1ccc(S(=O)(=O)NCc2ccco2)cc1)Nc1ccccc1	36.9*	4.8	i	1.9
CCCCCCCCCCCCCCCC[n+]1ccc(/C=N/O)cc1	4.9	9.2	u	39.8*
